# Bioassay records deposited in PubChem by Johns Hopkins Ion Channel Center.
# KCNQ1 act = potentiators or activators of KCNQ1 channel, primary screen, cell-based, thallium flux, high-throughput | AID 2648, 2010 | CHO-K1 KCNQ1, thallium flux FluxOR fluorescence; active compounds read high | Potassium voltage-gated channel subfamily KQT member 1 (Homo sapiens), P51787 | 310,000 compounds, 0.35% hits | B-score at 10 µM;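 active means fluorescence ratio B-score, a plate-corrected score, at least three library SD, with initial intensity B-score within 5 SD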
#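 assay system = KCNQ1-transfected CHO-K1 cells | medium = assay buffer with matched DMSO | probe or stimulus = depolarizing K+/Tl+ stimulus, K2SO4 and Tl2SO4 each 12.5 mM in 5x stock | dosing = single dose | incubation = dye 90 min, compound 20 min, room temperature | detection = kinetic FluxOR fluorescence, 10 s baseline plus 110 s post-stimulus | evaluation = ratio B score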
# KCNK3 block = human KCNK3 channel inhibitors, primary screen, CHO cells, FluxOR thallium flux, B-score. Potassium channel subfamily K member 3 (Homo sapiens), O14649. FluxOR fluorescence; active compounds read low. B-score at 10 µM. 340,000 compounds, 0.84% hits. AID 602410, 2012;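 active means B-score under library mean minus 4 SD, starting fluorescence ratio at most library mean plus 5 SD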;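 further: more negative B-score means stronger inhibition of thallium flux through KCNK3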
# KCNQ1 inh = inhibitors of human KCNQ1 channel, primary screen, cell-based, thallium flux, high-throughput; Potassium voltage-gated channel subfamily KQT member 1 (Homo sapiens), P51787; CHO-K1 KCNQ1, FluxOR thallium flux fluorescence; active compounds read high; B-score at 10 µM; 310,000 compounds, 1.3% hits;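 active means compounds whose thallium flux B-score, printed positive for inhibition, exceeds three library SD while starting fluorescence stays within three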;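 further: channel opened by potassium depolarization with thallium stimulus after 20 min compound exposure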
# hERG protect = hERG rescue from dofetilide block, primary screen, cell-based, CHO-hERG, FluxOR thallium flux, dofetilide IC70; 310,000 compounds, 0.51% hits; activation (rescue from dofetilide block), less the hit threshold, % at 10 µM; dofetilide IC70 present; AID 1511, 2009;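 active means activation above the mean of controls blocked by dofetilide plus 5 SD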;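 further: thallium influx through hERG after potassium depolarization seen as dye fluorescence rise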
# Kir21 inh = inhibitors of mouse Kir2.1 inward-rectifier potassium channel. Inward rectifier potassium channel 2 (Mus musculus), P35561. HEK293-Kir2.1, FluxOR thallium flux fluorescence; active compounds read low. 310,000 compounds, 0.85% hits. B-score at 10 µM;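 active means fluorescence ratio B-score at or below minus 3 SD of library scores, with starting-brightness B-score within 2 SD, cut at about -4.2 in these data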;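 further: channel flux triggered by added potassium and thallium sulfate stimulus; B-score of peak minus minimum fluorescence over baseline after thallium stimulus; more negative B-score means stronger Kir2.1 block with less thallium influx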
# KCNK9 block = KCNK9 potassium channel inhibitors, primary screen, HEK293 cells, thallium flux; Potassium channel subfamily K member 9 (Homo sapiens), Q9NPC2; B-score at 10 µM; 310,000 compounds, 1.2% hits; AID 488922, 2010; FluxOR thallium flux fluorescence; active compounds read low;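 active means ratio B-score over 3 SD below the library mean, with starting fluorescence within 5 SD of its mean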;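 further: negative B-score means less thallium flux so channel inhibition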
# Target sequence (Q9NPC2 whole entry, looked up): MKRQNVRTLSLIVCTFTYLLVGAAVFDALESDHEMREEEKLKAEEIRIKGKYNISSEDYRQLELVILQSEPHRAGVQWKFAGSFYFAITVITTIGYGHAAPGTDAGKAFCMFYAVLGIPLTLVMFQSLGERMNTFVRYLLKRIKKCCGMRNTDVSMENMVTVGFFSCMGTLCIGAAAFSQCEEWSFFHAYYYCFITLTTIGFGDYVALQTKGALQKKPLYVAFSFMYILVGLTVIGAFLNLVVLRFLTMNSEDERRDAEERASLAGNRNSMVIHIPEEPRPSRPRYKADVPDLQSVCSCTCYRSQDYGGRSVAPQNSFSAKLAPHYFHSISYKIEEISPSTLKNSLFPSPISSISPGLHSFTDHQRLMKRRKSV
# A number is an active result; 0 = inactive; - = not tested or not shown. Compounds with a hit are over-represented: about 3.7% of the library has one in this group of screens.
SMILES,KCNQ1 act,KCNK3 block,KCNQ1 inh,hERG protect,Kir21 inh,KCNK9 block
COc1ccc(CN(Cc2cccn2C)S(=O)(=O)c2ccc(F)cc2)cc1,0,0,0,0,0,-6.85
OC(CNCCc1ccccc1)COc1ccc(OCC(O)CNCCc2ccccc2)cc1 (stereo not drawn),0,0,0,0,-11.3,0
O=C(CCNc1ccc(F)cc1)c1cccc([N+](=O)[O-])c1,0,0,6,0,0,0
CCOc1ccc(/C=N/NC(=O)C(O)c2ccccc2)c(O)c1 (stereo not drawn),0,0,0,0,0,0
CC(Sc1nc2ccccc2s1)C(=O)N(C)Cc1ccccc1 (stereo not drawn),0,0,0,0,-4.2,0
CC1CN=C2C(C(=O)Nc3ccccc3)=C(O)CC(c3ccccc3)N21 (stereo not drawn),0,0,0,0,0,0
O=C(CNC1CCN(Cc2ccccc2)CC1)Nc1ccc(S(=O)(=O)N2CCCCC2)cc1,0,0,0,0,0,0
Fc1ccc(-c2nc3ccccc3[nH]2)cc1,0,0,0,0,0,0
O=C(C1=C[C@@H](c2ccccc2)C[C@@H](OCc2ccc(CO)cc2)O1)N1CCCCCCC1,0,0,0,0,0,0
CN(C)S(=O)(=O)c1cccc(NC(=O)c2ccc3nccnc3c2)c1,0,0,0,0,0,0
COC(=O)c1ccc(C23CC4(C2)[C@H](CN(C)[C@@H]4c2ccccc2)C3c2ccccc2)cc1 (stereo partly drawn),0,0,0,0,0,-6.61
CN(C)c1ccc(C=c2c3ccccc3n3c2cc(-c2ccccc2)[n+]3C)cc1,-,-15.4,-,-,-,-
N#CCCCCn1ccc(NC(=O)c2ccc(Cl)cc2O)n1,0,0,0,0,0,0
Cc1c(NC(=O)Nc2ccc(Cl)c(Cl)c2)sc(=S)n1C,0,0,8,0,0,0
COc1ccc(C)cc1N(CC(=O)N1CCCCCC1)S(=O)(=O)c1ccccc1,0,0,0,0,0,0
BrC(=C\c1ccccc1)/C=N/N1CCN(Cc2ccccc2)CC1,0,0,0,0,0,0
CCOc1ncccc1C(=O)Nc1cc(S(=O)(=O)N(CC)CC)ccc1N1CCOCC1,-,0,-,-,-,-
O=C(CNC(=O)Cc1cccc2ccccc12)NCc1ccc(F)cc1,0,0,0,0,-5.2,0
Cc1cc(C)c(OCC(=O)NCC(C)(C)N2CCOCC2)c(C)c1,0,0,0,0,0,0
COc1ccc(-n2c(SCC(=O)Nc3ccc(C)cc3)nc(O)c(Cc3ccccc3)c2=O)cc1,0,0,0,0,0,0
COc1ccc(CCN(C)C(=O)c2ccc(COc3ccccc3)o2)cc1OC,0,0,0,0,-5.76,0
O=C(Nc1cccnc1)c1ccc(COc2ccccc2Br)o1,0,0,0,22,0,0
C/C(=N\Nc1nc2c(s1)CCCC2)c1ccc(Cl)cc1,0,0,6,0,0,0
Cc1ccc(S(=O)(=O)Nc2ccc(O)c3cccnc23)cc1,0,0,0,0,-4.53,0
O=C(c1cc(NC(=O)C23CC4CC(CC(C4)C2)C3)cc(NC(=O)C23CC4CC(CC(C4)C2)C3)c1)N1CCCCC1,0,-,10,0,0,0
SMILES,KCNQ1 act,KCNK3 block,KCNQ1 inh,hERG protect,Kir21 inh,KCNK9 block
CCOc1ccc(S(=O)(=O)N(CC)CC(=O)NCc2cccnc2)cc1,0,0,0,0,0,0
Cc1ccc(OCCSc2nnc(NC(=O)c3ccco3)s2)cc1,0,0,0,0,0,0
CCCc1nc2ccccc2n1CCc1ccccc1,0,0,0,0,-6.33,0
C=CCCC1CN(CCCC)S(=O)(=O)c2c(F)cccc2O1 (stereo not drawn),-,0,-,-,-,-
Cc1nn(-c2ccccc2)nc1C(=O)NNC(=O)c1cccc2ccccc12,15,0,0,0,0,0
Cc1nnc(NC(=O)CN2CCN(Cc3ccccc3)CC2)s1,0,0,0,0,0,0
O=C(NCCCN1CCCC1=O)Nc1ccc(F)c(Cl)c1,0,0,6,0,0,0
O=C(C1CCC1)N1CCc2cc(S(=O)(=O)N3CCCCC3)ccc21,0,0,0,0,0,0
CC(Sc1n[nH]c(-c2ccccc2F)n1)C(=O)Nc1ccc(S(N)(=O)=O)cc1 (stereo not drawn),-,0,-,-,-,-
COc1ccc(C(=O)CC(=O)C(=O)Nc2ccccc2Cl)cc1,0,0,0,13,0,0
COc1cccc(NC(=S)N(CCC(C)C)C2CCN(C(C)=O)CC2)c1,0,0,0,0,0,0
COc1ccc(Cl)cc1NC(=O)CN(C)C1CCCCC1,0,0,0,0,0,0
CNC(=O)CSc1nnc(-c2ccco2)n1-c1ccc(C)cc1,0,0,0,48,0,0
CC(C)(C)c1nc(SCC(=O)NCc2ccco2)c2ccccc2n1,0,0,0,0,-8.04,0
C#Cc1ccc(CN2CCCC(C(=O)Nc3ccccc3Oc3cccnc3)C2)cc1 (stereo not drawn),0,0,0,0,-5.1,0
O=C(CSc1ncnc2scc(-c3ccc(Cl)cc3)c12)NCc1ccc2c(c1)OCO2,0,-9.92,0,0,0,0
O=c1c2cccnc2n(-c2ccccc2)n1Cc1ccc(Cl)cc1,14,0,0,0,0,0
CC(Oc1ccc(Br)cc1)C(=O)Nc1ccc(S(=O)(=O)N(C)C2CCN(C)CC2)cc1 (stereo not drawn),10,0,0,0,0,0
Cc1ccc(C2(C)NC(=O)N(CC(=O)Nc3ccc(S(=O)(=O)Nc4nccs4)cc3)C2=O)cc1 (stereo not drawn),0,0,0,0,0,0
CC1=CC2C(C3C=CC2(C)C(=O)C3(C)O)C(C)(O)C1=O (stereo not drawn),-,0,-,-,-,-
CCN1CCc2c(sc(NC(=O)c3ccc(S(=O)(=O)N(C)c4ccccc4)cc3)c2C(=O)NC)C1,0,0,21,0,0,0
O=[N+]([O-])c1ccc(Sc2nccn2Cc2ccccc2)cc1,0,0,0,0,-5,0
C=CCNCC(=O)N1N=C(c2ccc3ccccc3c2)CC1c1ccc(OC)cc1 (stereo not drawn),0,0,0,0,-4.32,0
O=C(O)CCC(=O)NN1C(=O)c2ccccc2NC1c1ccc(F)cc1 (stereo not drawn),0,0,0,0,0,0
CC(OC(=O)CCCCCN=C1NS(=O)(=O)c2ccccc21)C(=O)Nc1cc(Cl)cc(Cl)c1 (stereo not drawn),0,0,0,0,0,0
O=C(COc1ncnc2ccc(Br)cc12)NC1CCCC1,-,0,-,-,-,-
CCN1C(=O)[C@H]2[C@@H](c3ccc(C)cc3)N3C(=O)N(c4ccc(C(F)(F)F)cc4)C(=O)[C@@]3(CC(C)C)[C@H]2C1=O,0,0,0,0,0,-7.55
